# Source: ChEMBL document CHEMBL4052702 (Bioorg Med Chem Lett, 2017)
# Columns and labels:
# Histone deacetylase 1 [1] = target: T1, Histone deacetylase 1 (Homo sapiens, UniProt Q13547); test: Inhibition of HDAC1 (unknown origin) assessed as remaining enzyme activity at 0.025 uM by ELISA-based assay
# Procedure, shortened: (§1)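 Isoform screen by ELISA-based HDAC activity assay against HDAC1, HDAC2, HDAC3 and HDAC6. Each analog was tested at one final concentration: 0.025, 0.125, 0.25 or 1.25 µM. Read-out is percent deacetylase activity remaining, given as the mean with standard error of at least two independent trials.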
# [2] = target: T2, Protein deacetylase HDAC6 (Homo sapiens) (UniProt Q9UBN7); test: Inhibition of HDAC6 (unknown origin) assessed as remaining enzyme activity at 0.025 uM by ELISA-based assay; procedure, shortened: as §1
# T2 sequence (whole entry): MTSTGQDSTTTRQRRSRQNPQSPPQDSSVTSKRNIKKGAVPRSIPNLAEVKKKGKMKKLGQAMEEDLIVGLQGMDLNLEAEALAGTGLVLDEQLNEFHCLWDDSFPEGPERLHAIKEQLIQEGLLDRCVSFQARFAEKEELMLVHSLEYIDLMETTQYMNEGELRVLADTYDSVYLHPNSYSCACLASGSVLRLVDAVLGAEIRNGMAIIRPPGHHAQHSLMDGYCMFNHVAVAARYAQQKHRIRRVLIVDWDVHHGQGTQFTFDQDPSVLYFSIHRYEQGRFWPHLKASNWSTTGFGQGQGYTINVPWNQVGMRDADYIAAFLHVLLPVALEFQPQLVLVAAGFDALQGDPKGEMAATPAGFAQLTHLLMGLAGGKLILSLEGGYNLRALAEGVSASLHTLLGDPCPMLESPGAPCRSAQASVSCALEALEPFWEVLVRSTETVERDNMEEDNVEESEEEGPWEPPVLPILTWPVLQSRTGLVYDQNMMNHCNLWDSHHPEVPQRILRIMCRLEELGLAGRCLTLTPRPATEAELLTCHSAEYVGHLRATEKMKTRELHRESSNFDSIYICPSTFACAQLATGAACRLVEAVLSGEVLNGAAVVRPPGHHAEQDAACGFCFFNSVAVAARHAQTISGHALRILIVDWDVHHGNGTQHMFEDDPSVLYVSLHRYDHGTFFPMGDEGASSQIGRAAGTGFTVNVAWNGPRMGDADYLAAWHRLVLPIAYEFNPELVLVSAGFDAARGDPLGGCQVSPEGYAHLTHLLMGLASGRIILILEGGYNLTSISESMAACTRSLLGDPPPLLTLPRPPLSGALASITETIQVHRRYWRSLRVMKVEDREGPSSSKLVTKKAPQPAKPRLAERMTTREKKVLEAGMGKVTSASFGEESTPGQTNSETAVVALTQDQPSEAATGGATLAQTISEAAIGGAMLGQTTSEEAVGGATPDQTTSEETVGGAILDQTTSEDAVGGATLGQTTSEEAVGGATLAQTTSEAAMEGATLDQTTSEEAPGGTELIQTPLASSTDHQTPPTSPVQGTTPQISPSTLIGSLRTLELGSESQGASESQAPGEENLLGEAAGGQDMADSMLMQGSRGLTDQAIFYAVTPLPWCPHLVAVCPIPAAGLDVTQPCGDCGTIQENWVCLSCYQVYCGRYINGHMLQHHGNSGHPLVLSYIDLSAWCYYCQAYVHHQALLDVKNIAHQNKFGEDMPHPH
# Homo sapiens [3] = organism: Homo sapiens; test: Inhibition of HDAC in human HeLa-S3 cells lysates assessed as remaining enzyme activity at 1.25 x 10^-7 M pre-incubated for 15 mins before HDAC-Glo I/II substrate addition and measured after 30 mins post substrate addition; format: cell-free
# Homo sapiens [4] = organism: Homo sapiens; test: Inhibition of HDAC in human HeLa-S3 cells lysates assessed as remaining enzyme activity at 6.25 x 10^-8 M pre-incubated for 15 mins before HDAC-Glo I/II substrate addition and measured after 30 mins post substrate addition; format: cell-free
# Histone deacetylase 2 [5] = target: T3, Histone deacetylase 2 (Homo sapiens, UniProt Q92769); test: Inhibition of HDAC2 (unknown origin) assessed as remaining enzyme activity at 0.025 uM by ELISA-based assay; procedure, shortened: as §1
# T3 sequence (Q92769 whole entry): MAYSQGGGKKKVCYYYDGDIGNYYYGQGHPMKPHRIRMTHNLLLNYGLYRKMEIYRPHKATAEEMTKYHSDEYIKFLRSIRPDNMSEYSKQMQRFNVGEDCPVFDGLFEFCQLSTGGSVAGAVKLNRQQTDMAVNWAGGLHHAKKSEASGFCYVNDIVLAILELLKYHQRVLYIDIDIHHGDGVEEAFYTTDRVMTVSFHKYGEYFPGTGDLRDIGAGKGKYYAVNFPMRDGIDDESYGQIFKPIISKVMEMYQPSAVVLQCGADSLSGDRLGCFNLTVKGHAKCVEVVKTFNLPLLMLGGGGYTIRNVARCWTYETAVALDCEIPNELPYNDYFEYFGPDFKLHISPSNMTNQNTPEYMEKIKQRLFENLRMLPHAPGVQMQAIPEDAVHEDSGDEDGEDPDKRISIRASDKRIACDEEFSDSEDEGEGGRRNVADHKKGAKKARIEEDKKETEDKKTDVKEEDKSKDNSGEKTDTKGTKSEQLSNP
# Homo sapiens [6] = organism: Homo sapiens; test: Inhibition of HDAC in human HeLa-S3 cells lysates assessed as remaining enzyme activity at 3.13 x 10^-8 M pre-incubated for 15 mins before HDAC-Glo I/II substrate addition and measured after 30 mins post substrate addition; format: cell-free
# Homo sapiens [7] = organism: Homo sapiens; test: Inhibition of HDAC in human HeLa-S3 cells lysates assessed as remaining enzyme activity at 5 x 10^-7 M pre-incubated for 15 mins before HDAC-Glo I/II substrate addition and measured after 30 mins post substrate addition; format: cell-free
# Histone deacetylase 3 [8] = target: T4, Histone deacetylase 3 (Homo sapiens, UniProt O15379); test: Inhibition of HDAC3 (unknown origin) assessed as remaining enzyme activity at 0.025 uM by ELISA-based assay; procedure, shortened: as §1
# T4 sequence (O15379 whole entry): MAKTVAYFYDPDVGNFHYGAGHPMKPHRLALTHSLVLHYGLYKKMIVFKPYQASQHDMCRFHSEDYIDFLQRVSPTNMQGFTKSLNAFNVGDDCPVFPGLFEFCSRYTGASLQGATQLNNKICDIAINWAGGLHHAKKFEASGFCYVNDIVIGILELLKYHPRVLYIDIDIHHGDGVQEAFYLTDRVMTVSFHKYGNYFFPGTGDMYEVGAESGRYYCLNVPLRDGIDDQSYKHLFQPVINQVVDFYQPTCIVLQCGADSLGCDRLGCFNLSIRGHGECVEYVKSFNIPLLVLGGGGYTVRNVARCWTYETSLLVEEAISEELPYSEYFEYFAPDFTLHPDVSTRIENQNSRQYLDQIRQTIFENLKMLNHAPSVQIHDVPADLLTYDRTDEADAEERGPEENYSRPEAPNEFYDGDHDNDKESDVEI
# Homo sapiens [9] = organism: Homo sapiens; test: Inhibition of HDAC in human HeLa-S3 cells lysates assessed as remaining enzyme activity at 2.5 x 10^-7 M pre-incubated for 15 mins before HDAC-Glo I/II substrate addition and measured after 30 mins post substrate addition; format: cell-free
# [10] = Inhibition of HDAC in human HeLa-S3 cells lysates pre-incubated for 15 mins before HDAC-Glo I/II substrate addition and measured after 30 mins post substrate addition; format: cell-based
# Histone deacetylase 2 [11] = target: T3, Histone deacetylase 2; test: Inhibition of HDAC2 (unknown origin) assessed as remaining enzyme activity at 0.125 uM by ELISA-based assay; procedure, shortened: as §1
# Histone deacetylase 3 [12] = target: T4, Histone deacetylase 3; test: Inhibition of HDAC3 (unknown origin) assessed as remaining enzyme activity at 0.125 uM by ELISA-based assay; procedure, shortened: as §1
# Homo sapiens [13] = organism: Homo sapiens; test: Inhibition of HDAC in human HeLa-S3 cells lysates assessed as remaining enzyme activity at 1 x 10^-6 M pre-incubated for 15 mins before HDAC-Glo I/II substrate addition and measured after 30 mins post substrate addition; format: cell-free
# [14] = target: T2, Protein deacetylase HDAC6 (Homo sapiens); test: Inhibition of HDAC6 (unknown origin) assessed as remaining enzyme activity at 0.125 uM by ELISA-based assay; procedure, shortened: as §1
# Homo sapiens [15] = organism: Homo sapiens; test: Inhibition of HDAC in human HeLa-S3 cells lysates assessed as remaining enzyme activity at 4 x 10^-6 M pre-incubated for 15 mins before HDAC-Glo I/II substrate addition and measured after 30 mins post substrate addition; format: cell-free
# Homo sapiens [16] = organism: Homo sapiens; test: Inhibition of HDAC in human HeLa-S3 cells lysates assessed as remaining enzyme activity at 8 x 10^-6 M pre-incubated for 15 mins before HDAC-Glo I/II substrate addition and measured after 30 mins post substrate addition; format: cell-free
# Homo sapiens [17] = organism: Homo sapiens; test: Inhibition of HDAC in human HeLa-S3 cells lysates assessed as remaining enzyme activity at 2 x 10^-6 M pre-incubated for 15 mins before HDAC-Glo I/II substrate addition and measured after 30 mins post substrate addition; format: cell-free
# Histone deacetylase 1 [18] = target: T1, Histone deacetylase 1; test: Inhibition of HDAC1 (unknown origin) assessed as remaining enzyme activity at 0.125 uM by ELISA-based assay; procedure, shortened: as §1
# T1 sequence (Q13547 whole entry, canonical isoform): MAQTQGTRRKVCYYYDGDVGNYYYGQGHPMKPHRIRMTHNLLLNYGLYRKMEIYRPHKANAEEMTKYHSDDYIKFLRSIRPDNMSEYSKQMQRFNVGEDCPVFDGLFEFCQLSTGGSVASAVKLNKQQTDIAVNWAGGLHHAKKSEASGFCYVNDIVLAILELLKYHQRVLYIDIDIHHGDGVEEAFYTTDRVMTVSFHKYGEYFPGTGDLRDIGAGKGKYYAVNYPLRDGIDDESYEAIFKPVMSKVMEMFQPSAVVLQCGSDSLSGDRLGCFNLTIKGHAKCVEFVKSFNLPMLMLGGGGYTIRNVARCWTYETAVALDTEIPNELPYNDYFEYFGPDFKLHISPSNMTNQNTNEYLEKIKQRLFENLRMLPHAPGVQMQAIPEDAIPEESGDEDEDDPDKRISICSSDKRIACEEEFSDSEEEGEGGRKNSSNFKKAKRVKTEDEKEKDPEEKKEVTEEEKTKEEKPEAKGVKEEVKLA
Activity (Histone deacetylase 1 [1]) [%],Activity [2] [%],Activity (Histone deacetylase 2 [5]) [%],Activity (Histone deacetylase 3 [8]) [%],IC50 [10] [µM],Activity (Histone deacetylase 2 [11]) [%],Activity (Histone deacetylase 3 [12]) [%],Activity [14] [%],Activity (Histone deacetylase 1 [18]) [%],Compound,Activity (Homo sapiens [3]) [%],Activity (Homo sapiens [4]) [%],Activity (Homo sapiens [6]) [%],Activity (Homo sapiens [7]) [%],Activity (Homo sapiens [9]) [%],Activity (Homo sapiens [13]) [%],Activity (Homo sapiens [15]) [%],Activity (Homo sapiens [16]) [%],Activity (Homo sapiens [17]) [%]
67,63,81,80,,,,,,CC(CCCC(=O)NO)CCC(=O)Nc1ccccc1 (centres undefined),44,68,85,14,15,,,,
,,,,2.2,85,86,63,83,O=C(CCCC(CCC(=O)Nc1ccccc1)c1ccccc1)NO (centres undefined),,,,94,,74,31,15,53
